The results in this text go back to ChEMBL document CHEMBL1124779, “Synthesis and antitumor activity of 1-[[(dialkylamino)alkyl]amino]-4-methyl-5H-pyrido[4,3-b]benzo[e]- and -benzo[g])indoles. A new class of antineoplastic agents” (1990).

In assay [1] the test system is P388. Nature of the assay: In vitro cytotoxicity was determined against P388 leukemia cells. In kind it is functional. The conditions noted are these: Mus musculus, read-out: ID50 (the source's name). The procedure, abridged:
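P388 cells in exponential growth, RPMI 1640 with 2 mM glutamine, 10 μM 2-mercaptoethanol and 10% FCS, 5% CO2, 37 °C. Cells at 10^5 cells/mL. Drugs in distilled water added on day 0. Cells counted by Coulter counter after 96 h. ID50 (μg/mL, 50% inhibition of proliferation) estimated by regression of concentration/response data.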

Assay [2] relates to L1210. Nature of the assay: Tested for cytotoxicity in the multiple tumor disk diffusion soft agar assay at the dose of 15 ug/disk against leukemia L1210; range is 500-580. In kind it is functional, Mus musculus. The procedure, abridged:
(§1)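 Soft agar disk diffusion: bottom layer 0.8% noble agar, top layer 0.47% noble agar, both in 1:1 CMRL-Fischer medium with 11% horse serum. Top layer seeded with 5×10^3 L1210 cells or 10^6 solid tumor cells (C38, PO3). Drug applied on a dried 6-mm filter-paper disk. Incubation 7-11 days. Inhibition zone measured by inverted microscope, in units (1 unit = 30 μm).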
(A growth-free zone around the sample is the usual read-out of agar diffusion tests.)

Assay [3] has as its system L1210. The assay can be described thus: Cytotoxicity in the multiple tumor disk diffusion soft agar assay at the dose of 15 ug/disk against leukemia L1210. In kind it is functional, Mus musculus. The method in brief:
as §1

Assay [4] concerns P388. The assay can be described thus: In vivo T/C (survival time treated/survival time control x 100) was determined against P388 leukemia cells at 10 mg/Kg. In kind it is functional, Mus musculus. The method in brief:
(§2)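 B6D2 F1 mice, at least five per group, were inoculated ip on day 0 with 10^6 viable P388 cells (25 mL/kg). Compounds were dissolved in distilled water and given ip (25 mL/kg) daily on days 1–4. Mortality was checked daily, with necropsy of dead animals. T/C×100 was median survival, treated versus control. Survivors beyond 50 days counted as cured and were excluded from the median.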

Assay [5] is described as follows: Tested for cytotoxicity in the multiple tumor disk diffusion soft agar assay at the dose of 15 ug/disk against solid tumor C38; U = 32 uM. In kind it is functional, Mus musculus. The procedure, abridged:
as §1

Assay [6] can be described thus: Tested for cytotoxicity in the multiple tumor disk diffusion soft agar assay at the dose of 15 ug/disk against solid tumor PO3; U = […]. It counts as functional, Mus musculus. The method in brief: as §1
For assay [7], the system named is L1210. The assay can be described thus: Tested for cytotoxicity in the multiple tumor disk diffusion soft agar assay at the dose of 15 ug/disk against leukemia L1210; U = 32 uM. It counts as functional, Mus musculus. The procedure, abridged: as §1
Assay [8] deals with L1210. Nature of the assay: Tested for cytotoxicity in the multiple tumor disk diffusion soft agar assay at the dose of 15 ug/disk against leukemia L1210; range is 290-350. It counts as functional, Mus musculus. The procedure, abridged:
as §1

The subject of assay [9] is P388. Nature of the assay: In vivo T/C (survival time treated/survival time control x 100) was determined against P388 leukemia cells at 40 mg/Kg. It counts as functional, Mus musculus. The procedure, abridged:
as §2

Assay [10] deals with L1210. Nature of the assay: Tested for cytotoxicity in the multiple tumor disk diffusion soft agar assay at the dose of 15 ug/disk against leukemia L1210; range is 450-500. In kind it is functional, Mus musculus. The method in brief: as §1
Assay [11] is described as follows: Cytotoxicity in the multiple tumor disk diffusion soft agar assay at the dose of 15 ug/disk against solid tumor PO3. It counts as functional, Mus musculus. The method in brief: as §1
Assay [12] can be described thus: Cytotoxicity in the multiple tumor disk diffusion soft agar assay at the dose of 15 ug/disk against solid tumor C38. It counts as functional, Mus musculus. The method in brief:
as §1

For assay [13], the system named is L1210. The assay can be described thus: Tested for cytotoxicity in the multiple tumor disk diffusion soft agar assay at the dose of 15 ug/disk against leukemia L1210. It counts as functional, Mus musculus. The procedure, abridged:
as §1

Assay [14] is described as follows: Tested for cytotoxicity in the multiple tumor disk diffusion soft agar assay at the dose of 15 ug/disk against solid tumor PO3; range is 430-480. It counts as functional, Mus musculus.
The subject of assay [15] is L1210. The assay can be described thus: Tested for cytotoxicity in the multiple tumor disk diffusion soft agar assay at the dose of 15 ug/disk against leukemia L1210; range is 420-525. It counts as functional, Mus musculus. The procedure, abridged: as §1
The subject of assay [16] is Mus musculus. Nature of the assay: Tested for the change in body weight between day1 and 7 for murine solid tumor model MA 16/C early stage that is subcutaneously implanted by the intravenous treatment at the dose of 5 mg/kg in 1-4 schedule. In kind it is functional. The procedure, abridged:
(§3)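 Mice given sc 1 mm³ tumor fragment: C26 in CD2F1 mice, MA 16/C in C3H mice (tumors passaged in strain of origin), 10 per group. Drug given iv days 1–4 at 10 mL/kg. Animals weighed daily and watched for toxicity. Body-weight change taken from day 1 to day 7. Killed day 14 (C26) or 15 (MA 16/C).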

A short description of assay [17]: Tested for the change in body weight between day1 and 7 for murine solid tumor model B16 early stage that is subcutaneously implanted by the intravenous treatment at the dose of 5 mg/kg in 1-4 schedule. It counts as functional, Mus musculus. The method in brief:
(§4)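 sc implant of 1 mm³ tumor fragment. MA 16/C in C3H mice, B16 in C57BL/6 mice, C26 in CD2F1 mice; 10 per group. iv dosing on days 1-4 at 10 mL/kg. Mice weighed daily. Killed day 14 (C26) or day 15 (MA 16/C, B16) and tumors weighed. T/C×100 from median tumor weight, treated vs control. Body weight change taken from day 1 to 7.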

The subject of assay [18] is Mus musculus. The assay can be described thus: Tested for medium tumor weight of treated /control animals x 100 (% T/C) for murine solid tumor model C26 early stage that is subcutaneously implanted by the intravenous treatment at the dose of 10 mg/kg in 1-4 schedule. It counts as functional. The method in brief:
as §4

Assay [19] relates to Mus musculus. The assay can be described thus: Tested for the change in body weight between day1 and 7 for murine solid tumor model C26 early stage that is subcutaneously implanted by the intravenous treatment at the dose of 10 mg/kg in 1-4 schedule. In kind it is functional. The method in brief: as §4
The nature of assay [20]: Tested for medium tumor weight of treated /control animals x 100 (% T/C) for murine solid tumor model B16 early stage that is subcutaneously implanted by the intravenous treatment at the dose of 5 mg/kg in 1-4 schedule. In kind it is functional, Mus musculus. The procedure, abridged: as §4
Assay [21] relates to Mus musculus. Nature of the assay: Tested for medium tumor weight of treated /control animals x 100 (% T/C) for murine solid tumor model MA 16/C early stage that is subcutaneously implanted by the intravenous treatment at the dose of 5 mg/kg in 1-4 schedule. It counts as functional. The procedure, abridged:
as §4

For assay [22], the system named is Mus musculus. The assay can be described thus: Tested for the change in body weight between day1 and 14 for murine solid tumor model 3LL advanced stage that is intramuscularly implanted by the intravenous treatment at the dose of 2.5 mg/kg in 7-10 schedule.
Assay [23] has as its system Mus musculus. Nature of the assay: In vivo total number of survivors was determined against L1210 Leukemia cells out of 8 mouse at 50 day. In kind it is functional, Leukemia cell. The procedure, abridged: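 B6D2 F1 mice, at least five per group, were inoculated ip on day 0 with 10^5 viable L1210 cells (25 mL/kg). Compounds were dissolved in distilled water and given ip (25 mL/kg) on days 1–4. Deaths were checked daily, with necropsy to separate tumor from toxic death. T/C×100 was median survival of treated over controls. Mice surviving over 50 days counted as cured and were excluded from the median.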

Assay [24] concerns Mus musculus. The assay can be described thus: Tested for medium tumor weight of treated /control animals x 100 (% T/C) for murine solid tumor model B16 early stage that is subcutaneously implanted by the intravenous treatment at the dose of 1.25 mg/kg in 1-4 schedule. In kind it is functional. The method in brief: as §4
The subject of assay [25] is Mus musculus. Nature of the assay: Tested for the change in body weight between day1 and 7 for murine solid tumor model C26 early stage that is subcutaneously implanted by the intravenous treatment at the dose of 2.5 mg/kg in 1-4 schedule. It counts as functional. The method in brief: as §3
Assay [26] relates to Mus musculus. Nature of the assay: Tested for the change in body weight between day1 and 7 for murine solid tumor model MA 16/C early stage that is subcutaneously implanted by the intravenous treatment at the dose of 2.5 mg/kg in 1-4 schedule. In kind it is functional. The procedure, abridged:
as §3

The test system of assay [27] is Mus musculus. Nature of the assay: Tested for medium tumor weight of treated /control animals x 100 (% T/C) for murine solid tumor model C26 early stage that is subcutaneously implanted by the intravenous treatment at the dose of 2.5 mg/kg in 1-4 schedule. It counts as functional. The procedure, abridged: as §4
Assay [28] has as its system Mus musculus. The assay can be described thus: Tested for medium tumor weight of treated /control animals x 100 (% T/C) for murine solid tumor model 3LL advanced stage that is subcutaneously implanted by the intravenous treatment at the dose of 2.5 mg/kg in 1-4 schedule. In kind it is functional.
The test system of assay [29] is Mus musculus. The assay can be described thus: Tested for the change in body weight between day1 and 7 for murine solid tumor model 3LL early stage that is intramuscularly implanted by the intravenous treatment at the dose of 2.5 mg/kg in 1-4 schedule.
Assay [30] has as its system Mus musculus. The assay can be described thus: Tested for medium tumor weight of treated /control animals x 100 (% T/C) for murine solid tumor model MA 16/C early stage that is subcutaneously implanted by the intravenous treatment at the dose of 2.5 mg/kg in 1-4 schedule. In kind it is functional. The method in brief: as §4
In assay [31] the test system is Mus musculus. The assay can be described thus: Tested for the change in body weight between day1 and 7 for murine solid tumor model B16 early stage that is subcutaneously implanted by the intravenous treatment at the dose of 1.25 mg/kg in 1-4 schedule. It counts as functional. The procedure, abridged: as §4
In assay [32] the test system is Mus musculus. The assay can be described thus: Tested for mean number of metastases in treated/control animals x 100 (% T/C) for murine solid tumor model 3LL early stage that is intramuscularly implanted by the intravenous treatment at the dose of 2.5 mg/kg in 1-4 schedule.

≈ marks a conversion by molar mass, not a printed value.

Consider `Cc1cnc(NCCCN(C)C)c2c3ccc4ccccc4c3n(C)c12`, for which the IC50 in [1] was 0.375 µg/mL (≈ 1.08 µM). Also, the Cytotoxicity in assay [2] was 500 U; in assay [3], 450 U; in assay [5], 480 U; in assay [6], 325 U. In assay [4], the “T/C x100” value is on record as 119.
Take `COc1cccc2c1ccc1c3c(NCCCN(C)C)ncc(C)c3n(C)c21`: the Cytotoxicity in [7] was found to be 375 U; in [5], 675 U; in assay [8] it was 290 U; in assay [6] it was 275 U. The IC50 in assay [1] was 0.75 µg/mL (≈ 1.99 µM). Further, the “T/C x100” value in [9] stood at 130.
As for `CCN(CC)CCCNc1ncc(C)c2c1c1c3ccc(OC)cc3ccc1n2C`, the IC50 in assay [1] came out at 0.75 µg/mL (≈ 1.85 µM). Moreover, the Cytotoxicity in assay [3] stood at 400 U; in [10], 450 U; in assay [11] it was 375 U; in [12], 325 U. Further, the “T/C x100” value in assay [9] was 143.
Regarding `CCN(CC)CCCNc1ncc(C)c2c1c1ccc3c(O)cccc3c1n2C`, the Cytotoxicity was 500 U in assay [7], 730 U in assay [5], 450 U in [13] and 430 U in assay [14]. The IC50 in [1] worked out at 0.05 µg/mL (≈ 0.128 µM). In addition, the “T/C x100” value in assay [4] is listed as 160.
Consider `CCN(CC)CCCNc1ncc(C)c2[nH]c3ccc4ccccc4c3c12`, for which the IC50 in assay [1] worked out at 0.18 µg/mL (≈ 0.499 µM). Also, the Cytotoxicity in assay [15] was 420 U; in assay [12], 525 U. The “T/C x100” value in assay [9] was 149.
For the compound `CCN(CC)CCCNc1nccc2c(C)c3[nH]c4ccncc4c3cc12` [PAZELLIPTINE], the values for the Change in weight in assay [16], in assay [17] and in assay [19] were -1.5 g, -0.5 g and -1.5 g, respectively. Also, the T/C (as a rule, the result in the treated group divided by that in the control group, in per cent) in assay [18] was 10%; in assay [20], 10%; in assay [21], 45%.
Take `CCN(CC)CCCNc1nccc2c(C)c3[nH]c4ccc(OC)cc4c3c(C)c12` [RETELLIPTINE]: the Change in weight in assay [22] is 0 g; in assay [25], -2.1 g; in assay [26], -2.2 g; in assay [29], -1.4 g; in assay [31], 1 g. This compound also returned a Survivors in [23] of 3. The T/C stood at 26% in assay [24]; 0% in assay [27]; 40% in assay [28]; 4% in [30]; 0% in assay [32].
